# Measurements pooled from the literature.
# Compare with care: the assays were run in different laboratories.
SMILES,assay,test system,conditions,quantity,value
CCNCCCNC/C=C\CNCCCNCC,,"human, plasma","intravenous, 150 mg, patients, infusion",clearance,5910 mL/min
c1ccc(C2CCN(c3nc(-c4cnn5cccnc45)nc4ccccc34)C2)nc1 (stereo not shown),metabolic stability,"human, liver microsomes",,microsomal CLint,47 µL/min/mg
COc1cccnc1-c1nc2ccccn2c1Nc1ccc(F)cc1,metabolic stability,"rat, hepatocytes",,hepatocyte CLint,29 µL/min/10⁶ cells
OC[C@H]1O[C@@H](c2ccc(Cl)c(Cc3ccc(O[C@H]4CCOC4)cc3)c2)[C@H](O)[C@@H](O)[C@@H]1O,,"human, urine","oral, 10 mg, single dose",renal clearance,24.5 mL/min
Fc1ccc(Nc2c(-c3cccc(F)n3)nc3ccccn23)cc1,metabolic stability,"rat, hepatocytes",,hepatocyte CLint,> 300 µL/min/10⁶ cells
c1cnc2ccc(Nc3nc(NC4CC4)c4nc[nH]c4n3)cc2c1,,"human, plasma","oral, 100 mg/m², patients",CL/F,35.1 L/h
COc1cc(C(=O)NC2CCN(C)CC2)c(F)cc1Nc1ncc(C(F)(F)F)c(Oc2cccc3c2C(=O)N(C)C3)n1,,"human, plasma","oral, 25 mg, multiple doses, once daily, patients",CL/F,8.34 L/h
c1ccc(-c2nc(NCc3nc4ccccc4o3)c3ccccc3n2)nc1,metabolic stability,"human, liver microsomes",,microsomal CLint,47 µL/min/mg
COc1ccnc(-c2nc3ccccn3c2Nc2ccc(F)cc2)c1,metabolic stability,"rat, hepatocytes",,hepatocyte CLint,190 µL/min/10⁶ cells
Cc1ccc(C(=O)N(CCCN)[C@@H](c2oc3cc(Cl)ccc3c(=O)c2Cc2ccccc2)C(C)C)cc1,,"human, plasma","intravenous, 2 mg/m², single dose, patients, infusion",clearance,26.6 mL/min
